Screening results deposited in PubChem BioAssay by several laboratories.
PAFAH1B2 FP inh: PAFAH1B2 enzyme inhibitors, primary screen, biochemical, fluorescence polarization, human; AID 492953, 2010; recombinant PAFAH1B2, FP-rhodamine activity probe; Platelet-activating factor acetylhydrolase IB subunit alpha2 (Homo sapiens), P68402; inhibition, % at 3.39 µM; 340,000 tested, 1.2% active;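 active means inhibition above the mean of all tested compounds plus 3 SD, cut at about 24% in these data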
TDP2 absorb: human TDP2 enzyme inhibitors, primary screen, biochemical, epi absorbance, recombinant enzyme | Tyrosyl-DNA phosphodiesterase 2 (Homo sapiens), O95551 | inhibition, % at 12.8 µM | 370,000 tested, 0.34% active | T5PNP hydrolysis, p-nitrophenol absorbance 415 nm | AID 720702, 2013;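 active means inhibition above the mean of all tested compounds plus 3 SD, set per campaign, cut at about 25% in these data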
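test system = human TDP2 enzyme | input = TDP2 enzyme at 120 nM final | medium = 50 mM Tris-HCl pH 7.5 with Mg2+, KCl, DTT, BSA | also added = T5PNP substrate, 5 mM | times = 2 h at 37 °C | technique = epi absorbance | benchmarks = high control without enzyme, low control DMSO plus TDP2 | replication = each compound tested once, singlicate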
PAFAH2 inh: PAFAH2 enzyme inhibitors, primary screen, biochemical, fluorescence polarization, human | 340,000 tested, 0.99% active | recombinant PAFAH2, FP-rhodamine activity probe | inhibition, % at 3.39 µM | Platelet-activating factor acetylhydrolase 2, cytoplasmic (Homo sapiens), Q99487;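 active means inhibition above the mean over all tested compounds plus 3 SD, cut at about 30% in these data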;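 further: inhibitors block probe labeling of enzyme so polarization drops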
Apaf-1 inh: inhibitors of human Apaf-1 apoptosome, primary screen, biochemical, DEVD-Rh110 fluorescence, uHTS. reconstituted apoptosome caspase-3 activity. inhibition, % at 20 µM. 330,000 tested, 0.71% active. AID 489030, 2010; active means inhibition of at least 40% at 20 µM
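Assay system – apoptosome proteins · Medium – Hepes buffer, pH 7.5 · Also added – cytochrome c with DEVD-Rh110 · Timing – 30 min compound preincubation, 50 min activation, room temperature · Detection – Rh110 fluorescence, excitation 480 nm, emission 540 nm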
PAFAH1B3 FP inh: PAFAH1B3 enzyme inhibitors, primary screen, biochemical, fluorescence polarization, human; Platelet-activating factor acetylhydrolase IB subunit alpha1 (Homo sapiens), Q15102; recombinant PAFAH1B3, FP-rhodamine probe; inhibition, % at 3.39 µM; 340,000 tested, 0.28% active;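 active means inhibition above the screen-wide average of all tested compounds plus 3 SD, cut at about 25% in these data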
Numbers stand for hits; i = inactive; nt = no result shown. Rows were chosen to be rich in hits. Some 2.3% of all compounds tested hit in one or more screens of this group.

SMILES	PAFAH1B2 FP inh	TDP2 absorb	PAFAH2 inh	Apaf-1 inh	PAFAH1B3 FP inh
Nc1c(C(=O)NCC2CCCO2)sc2nc3c(c(-c4ccco4)c12)CC/C3=C\c1ccco1 (stereo not drawn)	24	i	54	nt	39
O=C(c1cccc(S(=O)(=O)N2CCN(c3ccc(F)cc3)CC2)c1)N1CCCCCCC1	i	i	i	42	i
Cc1ccc(S(=O)(=O)N2CCCC2C(=O)N2CCc3ccccc3C2)cc1C (stereo not drawn)	nt	i	nt	nt	nt
O=c1oc(-c2ccccc2)cc2ccccc12	nt	i	nt	nt	nt
Cc1cc(C)c(-n2c(O)c(C=NCCN3CCOCC3)c(=O)[nH]c2=O)c(C)c1	i	i	i	i	i
Nc1nc(-c2ccco2)c(-c2ccco2)s1	i	i	i	i	i
COC(CNC(=O)[C@H](Cc1ccccc1)NC1(C(=O)NC2CCCCC2)CCCC1)OC	nt	i	nt	nt	nt
CN(C)/C=C1\C=C2C(=O)c3ccccc3N2C1=O	28.0	i	36.1	i	29.5
C#CCOCCOCCOCCNc1nc(N2CCN(C(=O)CCCCCCCCCCNC(=O)[C@H]([C@@H](C)CC)n3cc(CCCCN=C(N)N)nn3)CC2)nc(N2CCN(C(=O)CCCCCCCCCCNC(=O)[C@H](CCCCN)n3cc(C[C@@H](C)CC)nn3)CC2)n1	nt	nt	nt	55	nt
CCOC(=O)[C@@]12CCCC=C1N(CCc1ccc(Cl)cc1)C(=O)[C@H]2CC(=O)NCc1ccccc1	nt	i	nt	nt	nt
O=C(NCCc1ccc(Cl)cc1)C1CCCN1C(=O)Nc1ccccc1 (stereo not drawn)	26	i	i	i	i
COCc1cn(-c2ccc3c(c2)[C@]2(CC(=O)N(C)C2c2ccccc2)C(=O)N3CC(C)C)nn1 (stereo partly drawn)	nt	i	nt	nt	nt
Cc1cc(C)c(NC(=O)COC(=O)C2CCC2)c(Cl)c1	i	i	i	i	i
COc1ccccc1CNC1CCC12CCC(c1ccccc1)CC2 (stereo not drawn)	nt	i	nt	nt	nt
CCn1c(CSc2nccn2C)nc2cc(C(=O)O)ccc21	30	nt	i	i	i
Cc1ccc2c(c1)C(CS(=O)(=O)NCC(C)C)NC2 (stereo not drawn)	nt	i	nt	nt	nt
Cc1nnc(NC(=O)CC23CC4CC(CC(C4)C2)C3)s1	27.9	i	i	i	i
C[C@H]1COc2cc(Br)ccc2S(=O)(=O)N1Cc1cn(CC2CCCCC2)nn1	nt	i	nt	nt	nt
O=C(Nc1nc2ncccn2c1-c1ccc(F)c(F)c1)C1CC1	nt	i	nt	nt	nt
O=C(Cc1ccc(-c2ccccc2)cc1)Nc1ccccc1	i	i	i	i	i
C#CCOCCOCCOCCNc1nc(N2CCN(C(=O)[C@H]([C@@H](C)CC)n3cc([C@@H](N)CC(C)C)nn3)CC2)nc(N2CCN(C(=O)[C@H](Cc3cc4ccccc4[nH]3)n3cc([C@@H](N)CC(C)C)nn3)CC2)n1	nt	nt	nt	57.7	nt
C#CCOCCOCCOCCNc1nc(N2CCOCC2)nc(N2CCN(C(=O)[C@H](Cc3cc4ccccc4[nH]3)n3cc([C@@H](N)CC(C)C)nn3)CC2)n1	i	nt	i	i	i
c1nc(NCC2CC2)c2cc(-c3ccc4c(c3)OCO4)ccc2n1	nt	i	nt	nt	nt
Cc1ccc(CS(=O)(=O)CC(C)(O)c2ccc(Cl)cc2)cc1 (stereo not drawn)	27	i	i	i	i
COc1cc(NC(=O)c2ccc3c(c2)OCO3)c2ncccc2c1	i	i	i	i	i
SMILES	PAFAH1B2 FP inh	TDP2 absorb	PAFAH2 inh	Apaf-1 inh	PAFAH1B3 FP inh
COc1cc(NS(=O)(=O)c2ccc3[nH]c(=O)oc3c2)cc(OC)c1	nt	i	nt	i	nt
O=C(O)C1Nc2c(O)cc(Cl)c([N+](=O)[O-])c2C2C=CCC12 (stereo not drawn)	51	i	77	i	63
C#CCOCCOCCOCCNc1nc(N2CCN(C(=O)[C@H]([C@@H](C)CC)n3cc([C@@H](N)CO)nn3)CC2)nc(N2CCN(C(=O)[C@H](Cc3cc4ccccc4[nH]3)n3cc([C@@H](N)C(C)CC)nn3)CC2)n1 (stereo partly drawn)	nt	nt	nt	47.9	nt
COc1ccc(C)cc1NC(=O)NNC(=O)c1cc2ccccc2cc1O	i	i	i	i	34
COc1ccc(C2C(C(=O)Nc3ccc(F)cc3F)CCC(=O)N2c2ccc(OC)cc2)cc1 (stereo not drawn)	nt	i	nt	nt	nt
O=C(CSc1nnc(-c2cccnc2)n1Cc1ccco1)Nc1ccc(Cl)c(Cl)c1	nt	i	nt	nt	nt
CCCCc1ccc(CC(=O)Nc2cc(S(=O)(=O)N3CCOCC3)ccc2O)cc1	i	i	81	i	i
COc1cccc(/C=C2\CC3(OC(=O)C4CCCC4)CCCN2C3)c1 (stereo not drawn)	nt	i	nt	nt	nt
Cc1ccccc1N1CCN(Cc2ccc([N+](=O)[O-])o2)CC1	i	i	i	i	i
Cn1c(=O)c2c(nc(NC3CCCCC3)n2CC(=O)C23CC4CC(CC(C4)C2)C3)n(C)c1=O	24.6	i	i	i	i
Cc1ccc(S(=O)(=O)NC(C)c2ccccc2)cc1[N+](=O)[O-] (stereo not drawn)	24	i	i	i	i
Cc1nc2sccn2c(=O)c1CCN1CCC(=C(c2ccccc2)c2ccc(F)cc2)CC1	nt	nt	nt	41.8	nt
Cc1nc(C)c(C(=O)OCC(=O)Nc2ccccc2)s1	i	i	95.0	i	i
COc1ccc(-c2sc3ccccc3c2-c2ccc(OCCN(C)C)cc2)cc1	i	i	i	77	i
O=c1cc(-c2ccc(O)cc2)oc2c(O)c(O)c(O)c(O)c12	26.4	i	69.2	i	51.5
Nn1c(SCC(=O)Nc2ccc(C(=O)O)cc2)nnc1-c1ccco1	nt	i	nt	nt	nt
CC(=O)Nc1ccc(S(=O)(=O)NCCC(=O)Nc2ccc(C)c(Cl)c2)cc1	i	i	i	i	i
CCN(Cc1ccccc1)c1ccc(N=Nc2nn(C)c(C)c2[N+](=O)[O-])cc1	62	i	i	i	i
CC(=O)Nc1cc(OC(C)=O)c2nonc2c1OC(C)=O	34.0	98.2	i	97.9	68.4
O=C(CC1CCCC1)Nc1cc(S(=O)(=O)N2CCOCC2)ccc1O	i	i	83	i	i
CCCCC[C@@H]1C=C(C(=O)O)[C@H](c2ccc(Cl)c(Cl)c2)N1S(=O)(=O)c1ccc(C)cc1	29	i	i	i	i
COc1ccc(N2CCN(CCCNC(=O)Cn3c(=O)c4cccn4c4cccnc43)CC2)c(OC)c1	nt	i	nt	nt	nt
O=C(CSc1nc2nn(-c3ccccc3)c(=O)c-2c2n1CCCCC2)c1ccc(O)c(O)c1	i	nt	85	i	29
S=c1[nH]nc(CSCCOc2ccc(Cl)cc2Cl)o1	34	i	i	i	i
